# From PubChem BioAssay
# Most compounds without a hit are left out; they make up all but 2.3% or so of the library.
# PLCg1 inh – PLC-gamma1 enzyme inhibitors, primary screen, biochemical, fluorescence, purified enzyme; AID 720700, 2013; 0.84% of 370,000 active; inhibition, % at 12.2 µM; fluorogenic substrate; 1-phosphatidylinositol 4,5-bisphosphate phosphodiesterase gamma-1 (Homo sapiens), P19174; in the data active = inhibition above about 9.5%
# ADAM10 inh – human ADAM10 inhibitors, primary screen, biochemical, QFRET, HTS | Disintegrin and metalloproteinase domain-containing protein 10 (Homo sapiens), O14672 | recombinant ADAM10, EDANS/DABCYL FRET peptide cleavage, 3 h | inhibition, % at 7 µM | 0.62% of 370,000 active | AID 720582, 2013;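 active = inhibition above a per-campaign cutoff equal to the mean of compounds falling between control-based bounds plus 3 SD, cut at about 20% in these data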;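 also: 0% = DMSO wells while the 100% control is not disclosed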
# PLC-beta3 inh – human PLC-beta3 inhibitors, primary screen, biochemical, fluorescence. 0.18% of 370,000 active. 1-phosphatidylinositol 4,5-bisphosphate phosphodiesterase beta-3 (Homo sapiens), Q01970. Purified PLC-beta3, fluorogenic substrate. inhibition, % at 12.2 µM;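 also: 0% = median of compound wells on plate and 100% = full blocker control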
# Tb MetRS inh – T. brucei MetRS inhibitors, primary screen, biochemical, luminescence; methionyl-tRNA synthetase (Trypanosoma brucei brucei); purified T. brucei MetRS, ATP depletion, Kinase-Glo luminescence; inhibition, % at 11.9 µM; 0.4% of 360,000 active;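 active = inhibition above a per-plate cutoff of the control wells' mean inhibition plus 3 SD, cut at about 5.5% in these data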;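 also: 0% = DMSO wells median and 100% = median of wells with control inhibitor compound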
#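 Test system – parasite MetRS enzyme · Reagent – substrates ATP, L-methionine and bulk Escherichia coli tRNA · Doses – 11.9 µM compound single dose, 0.9% DMSO · Times – 15 min enzyme-compound preincubation, 2 h reaction, 10 min detection, 25 °C · Signal – Kinase-Glo luminescence, ATP depletion format · Controls – DMSO-only wells as low control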
# ADAM17 inh – ADAM17 inhibitors, primary screen, biochemical, QFRET; 0.83% of 370,000 active; recombinant ADAM17, EDANS/DABCYL FRET peptide cleavage; Disintegrin and metalloproteinase domain-containing protein 17 (Homo sapiens), P78536; inhibition, % at 6.95 µM; AID 720648, 2013;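 active = inhibition above the mean of compounds lying between control limits plus 3 SD, set per campaign, cut at about 8.5% in these data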;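 also: 0% = DMSO-only wells as the low control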
# ADAM10 confirm – human ADAM10 inhibitors, confirmation, biochemical, QFRET, triplicate. inhibition, % at 6.95 µM. AID 743208, 2013. 1% of 2,100 active. ADAM10 QFRET peptide cleavage, EDANS fluorescence. shares compounds with ADAM10 inh;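 active = inhibition above about 20% chosen separately for each screening run, limit read from the data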;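 also: 0% = DMSO wells and 100% = marimastat wells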
# ADAM17 counter – ADAM17 inhibitors, counter-screen for ADAM10 exosite inhibitor project, biochemical, QFRET, high throughput. shares compounds with ADAM10 inh. ADAM17 QFRET peptide cleavage, EDANS fluorescence. inhibition, % at 6.95 µM. 0.5% of 2,100 active. AID 743214, 2013;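 active = mean triplicate inhibition above the solvent-only control wells' mean plus 3 SD, cut at about 12% in these data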;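 also: 0% = DMSO wells and 100% = marimastat wells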
# ADAM10 ctr – ADAM10 inhibitors, counter-screen for ADAM17 exosite inhibitor project, biochemical, FRET, human ADAM10. recombinant ADAM10, EDANS/DABCYL FRET peptide cleavage, 3 h. 47% of 2,900 active. inhibition, % at 6.95 µM. shares compounds with ADAM17 inh. AID 743256, 2014;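 active = mean inhibition over the triplicate runs exceeds the activity threshold set in the earlier primary screen, cut at about 20% in these data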;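 also: 0% = DMSO wells and 100% = marimastat wells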
# ADAM17 confirm – ADAM17 inhibitors, hit retest, confirmation, biochemical, QFRET peptide cleavage; shares compounds with ADAM17 inh; recombinant ADAM17, EDANS/DABCYL QFRET peptide cleavage; 65% of 2,900 active; inhibition, % at 6.95 µM;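 active = mean inhibition across replicates above the hit cutoff set in the primary screen, cut at about 8.5% in these data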;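 also: 0% = DMSO wells and 100% = marimastat wells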
# PLCg1 ctr – PLC-gamma1 enzyme inhibitors, counter-screen for PLC-beta3 inhibitor project, biochemical, fluorescence. inhibition, % at 12.3 µM. shares compounds with PLCg1 inh. 3.1% of 3,300 active. purified PLC-gamma1, fluorogenic substrate; in the data active = inhibition above about 9.5%
# PLCbeta3 conf – PLC-beta3 inhibitor confirmation, biochemical, fluorescence, purified enzyme. fluorogenic substrate fluorescence. 1% of 3,300 active. inhibition, % at 12.3 µM. shares compounds with PLCg1 inh
# * = called active by the depositor; · = not tested or not shown. Rule as the data show it, unless noted: active = inhibition above about 11%; inactive = the rest.
SMILES,PLCg1 inh,ADAM10 inh,PLC-beta3 inh,Tb MetRS inh,ADAM17 inh,ADAM10 confirm,ADAM17 counter,ADAM10 ctr,ADAM17 confirm,PLCg1 ctr,PLCbeta3 conf
CCOC(=O)c1ccc(NC(=O)[C@@H]2CCC(=O)N2C2OC(=O)c3c2ccc(OC)c3OC)cc1 (some centres not stated),-1.5,-25.0,1.6,0.0,-3.8,·,·,·,·,·,·
COc1cccc(N2CCN(c3ncnc4c3[nH]c3ccccc34)CC2C)c1 (configuration not stated),-19.4,-3.1,-19.7,·,-5.0,·,·,·,·,·,·
Cc1cc(N2CCCCC2)nc(SCc2ccc(C#N)cc2)n1,10.6*,25.6*,6.0,-0.3,8.6*,3.2,0.5,20.4*,13.1*,-1.3,-1.2
CCN(CC)S(=O)(=O)c1cc([N+](=O)[O-])ccc1NNC(=O)Nc1ccccc1OC,10.4*,26.3*,5.6,0.3,10.0*,1.4,0.1,7.7,7.2,1.5,5.3
COc1ccc(C2=NOC(C(=O)Nc3cc(C)on3)C2)cc1 (configuration not stated),1.1,-5.8,2.6,-0.3,0.1,·,·,·,·,·,·
COc1ccc(CC(=O)N/N=C/c2cccn2-c2ccc([N+](=O)[O-])cc2)cc1OC,11.8*,21.1*,4.1,-0.7,7.6,0.0,-0.1,·,·,4.2,4.0
CCOC(=O)CN1CCC(c2cc(-c3ccc(Cl)cc3)n[nH]2)CC1,1.2,4.5,-3.9,-0.6,-5.3,·,·,·,·,·,·
Cc1ccc(NC(=O)C2=CC(c3cccs3)=NS(=O)(=O)N2C)cc1,2.1,-6.2,-4.7,-0.3,-3.8,·,·,·,·,·,·
Cc1ccc(C)c(Cn2nnc3c(=O)[nH]c(C4CCN(S(=O)(=O)c5ccc(S(=O)(=O)N(C)C)cc5)CC4)nc32)c1,-0.4,-2.7,-1.3,0.1,-1.0,·,·,·,·,·,·
CN(C)[C@H]1CCN(c2ccc3c(c2)O[C@@H]2CCN(C2)S3(=O)=O)C1,-7.0,-13.1,-3.0,·,-6.9,·,·,·,·,·,·
O=C(NCc1ccccc1F)c1cccc(S(=O)(=O)NCc2ccccc2)c1,2.4,-2.9,-9.4,-0.1,-3.7,·,·,·,·,·,·
Cc1ccc(S(=O)(=O)N(CC(=O)Nc2cccc(C(F)(F)F)c2)C(=O)N2CCN(C)CC2)cc1,-1.4,-1.4,-1.9,-0.1,0.7,·,·,·,·,·,·
O=C(CCl)N1CCN2C(=O)c3ccccc3C12c1ccc(Cl)cc1 (configuration not stated),0.8,2.3,-1.6,-0.2,0.0,·,·,·,·,·,·
O=C(CSc1ccc(Br)c2cccc(Cl)c12)Nc1ccc(S(=O)(=O)Nc2nccs2)cc1,11.0*,31.8*,-3.5,-0.5,15.8*,11.1,5.2,22.7*,13.8*,-6.1,-9.9
Cc1ccc(S(=O)(=O)c2cccc(S(=O)(=O)N3CCCC3)c2)cc1S(=O)(=O)N1CCCC1,9.9*,29.4*,13.9*,-1.1,17.1*,-0.6,0.1,17.1,8.0,-0.6,0.5
C#CCn1c(S(=O)(=O)Cc2ccc(C)cc2)nc(-c2ccccc2)c1-c1ccccc1,10.0*,22.8*,-2.2,-0.3,6.2,7.6,3.5,·,·,1.1,-5.6
O=C(O)c1ccccc1/C=N/NC(=S)NC1CCCCC1,11.2*,23.0*,7.5,-0.3,2.4,4.0,1.3,·,·,-8.9,-4.1
CCn1c(NCc2ccccc2NS(=O)(=O)c2ccc(C)cc2)nc2ccccc21,8.9,27.4*,12.3*,-0.1,16.1*,5.6,2.5,23.6*,14.9*,-0.1,0.2
CC(C)(C)Nc1scc(-c2ccccc2)[n+]1-c1ccccc1,9.7*,42.1*,-8.2,-0.5,-18.1,-0.6,-0.2,·,·,-3.5,-7.5
COc1cc(/C=N/NC(=O)c2ccc(C)nc2)cc([N+](=O)[O-])c1O,9.9*,22.2*,8.3,0.1,5.9,0.6,-0.5,·,·,6.0,7.9
COc1cc(Cl)c(NC2=CC(=O)C(=O)c3ccccc32)c(OC)c1,-17.0,-13.4,-26.8,-0.1,0.0,·,·,·,·,·,·
COc1ccc(NC(=O)CN(C)S(=O)(=O)c2ccccc2)c([N+](=O)[O-])c1,3.5,-3.1,2.0,-0.1,1.4,·,·,·,·,·,·
CCOC(=O)C1(CCOc2ccccc2)CCN(Cc2cc(OC)c(O)c(OC)c2)CC1,0.2,-1.5,-4.6,-0.2,-0.7,·,·,·,·,·,·
CCc1ccc(NC(=O)C2=CC(c3cccs3)=NS(=O)(=O)N2C)cc1,15.7*,29.4*,4.1,-0.5,18.0*,4.6,1.1,22.6*,12.6*,-7.5,-2.5
O=C(CC1SC(N2CCOCC2)=NC1=O)Nc1ccc(Cl)c(C(F)(F)F)c1 (configuration not stated),-3.2,-2.5,-1.2,-0.3,-1.2,·,·,·,·,·,·
COC(=O)[C@H](CC(C)C)N(CCCc1cn(CC2CCCCC2)nn1)S(=O)(=O)c1ccc(F)cc1Br,2.5,14.3,1.5,·,5.6,·,·,·,·,·,·
O=C(CSC1CS(=O)(=O)c2cc([N+](=O)[O-])ccc21)NNC(=O)c1ccccc1 (configuration not stated),10.0*,23.6*,5.1,0.2,5.9,-1.2,-0.5,·,·,-7.1,-2.0
O=C(/C=C/c1ccc(Cl)cc1)N1CCN(c2c(Cl)cccc2[N+](=O)[O-])CC1,17.0*,23.3*,10.4,-0.3,11.5*,4.0,1.1,19.3,8.7*,-7.2,1.7
CC1(Cc2ccccc2OC(F)(F)F)C(=O)Nc2ccc(-c3ccsc3)cc21 (configuration not stated),10.9*,29.8*,-3.0,-0.1,10.0*,7.7,3.0,23.9*,13.8*,-1.2,1.4
